Bioassay records deposited in PubChem BioAssay by Broad Institute.
Shown are actives, neighbours in structure and some others; about 2.1% of the full set was active somewhere.
PAX8 reporter = PAX8 transcriptional activity inhibition; RMG-I TPO-luciferase reporter, SteadyGlo, 24 h; inhibition, % at 12.6 µM; 360,000 compounds, 1.2% hits;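 active = mean replicate inhibition at least 60% with every replicate also reaching 60%; inconclusive = only one of the two criteria is met; inactive = mean below 60% and not all replicates reaching 60%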;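 note: luciferase light reporting Pax8 driven TPO promoter activity; plate controls were median of neutral control wells for no effect and mitoxantrone controls for full effect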
EBV LMP1 NFkB = inhibitors of Epstein-Barr LMP1-induced NF-kappaB reporter. 350,000 compounds, 0.69% hits. LMP1-induced NF-kappaB luciferase reporter cells, luminescence. inhibition, % at 12.5 µM; in the data active = inhibition above about 41%; inconclusive = no clear call, values can overlap the other calls;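 note: 0% = neutral control wells and 100% = reference inhibitor control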
EWS-Fli block = EWS/Fli transcriptional activity inhibition; AID 651661; A673 NR0B1-luciferase reporter, viability-normalised; 350,000 compounds, 0.67% hits; inhibition, % at 12.6 µM;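 active = mean inhibition of at least 50% after viability correction, with every replicate also passing that limit; inconclusive = mean reaches 50% but only one of two replicates passes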;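 note: firefly luciferase signal divided by Alamar Blue viability fluorescence both relative to DMSO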
aSyn 5UTR inh = 5' untranslated region of α-synuclein, MLPCN primary screen | alpha-synuclein 5'UTR reporter, inhibitor activity | inhibition, % (tested at 7.5 µM) | 300,000 compounds, 0.82% hits | AID 1813; in the data active = inhibition above about 60%; inconclusive = no clear call, values can overlap the other calls;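 note: H4 neuroglioblastoma cells stably carrying SNCA 5'UTR luciferase fusion; 0% = DMSO wells and 100% = positive control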
Shn3 3UTR inh = Schnurri-3 reporter inhibition in Clone20 osteoblasts; Clone20 osteoblast Shn3 3'UTR firefly luciferase, 24 h; inhibition, % at 12.5 µM; 360,000 compounds, 0.52% hits;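 active = mean inhibition of at least 75% with every replicate also reaching 75%; inconclusive = mean inhibition at least 75% but some replicate below; inactive = mean inhibition below 75%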;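 note: 0% = median of neutral control wells and 100% = pilot-screen positive control compound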
FN deposit inh = fibronectin deposition inhibition; 350,000 compounds, 0.086% hits; AH1F fibroblasts, Alexa488-fibronectin deposition fluorescence, overnight; inhibition, % at 12.6 µM;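 active = mean inhibition across replicates of 30% or more, regardless of how many single replicates reach that level; inconclusive = mean under 30% yet at least half of replicates reach 30%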;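 note: positive control wells lacked labelled fibronectin entirely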
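material = AH1F fibroblast monolayer depositing Alexa488-labelled fibronectin into matrix | amount = 10000 AH1F cells/well | buffer or medium = DMEM plus 2% serum, read in PBS | incubation = 1 h cell adhesion before compound, then overnight fibronectin incubation | detection = fluorescence at 485 nm excitation, 525 nm emission | evaluation = percent inhibition as loss of matrix-bound fibronectin fluorescence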
* hit, by the source's call; ? = inconclusive; . = no result shown.

SMILES | PAX8 reporter | EBV LMP1 NFkB | EWS-Fli block | aSyn 5UTR inh | Shn3 3UTR inh | FN deposit inh
Cc1ccc(NC(=O)C2CCN(S(=O)(=O)c3ccc4c(c3)NC(=O)C(C)S4)CC2)cc1C (stereo unspecified) | 1 | 10 | 9 | 22 | 88* | 11
CC(C)C1C(=O)N(Cc2cn(CCC3OCCO3)nn2)CCS(=O)(=O)N1Cc1ccc(-c2ccc(Cl)c(Cl)c2)cc1 (stereo unspecified) | 13 | -23 | -1 | . | 89* | 4
C[C@@H]1CN([C@H](C)CO)C(=O)Cc2cc(NC(=O)Nc3ccc(C(F)(F)F)cc3)ccc2O[C@H]1CN(C)Cc1ccc(Oc2ccccc2)cc1 | -11 | . | -9 | . | . | .
CCc1nnc(NC(=O)C(NC(=O)c2ccccc2Cl)C(C)C)s1 (stereo unspecified) | 0 | 10 | -10 | 8 | 7 | -4
O=C1c2cc(F)ccc2-n2c1nc1ccccc1c2=O | 18 | -1 | 39 | 66* | 59 | -4
O=C(Nc1cccc(C(F)(F)F)c1)Oc1ccc(Cl)c2cccnc12 | 14 | 11 | 13 | 75* | 51 | 0
Oc1ccc(/C=N/Nc2nc(N3CCCC3)nc(N3CCCC3)n2)cc1O | 31 | -1 | 19 | -24 | 93* | 18
C[C@H]1CN([C@@H](C)CO)C(=O)Cc2cc(NC(=O)Nc3ccc4c(c3)OCO4)ccc2O[C@@H]1CN(C)Cc1ccc(-c2ccccc2)cc1 | 78* | . | -1 | . | . | .
CO[C@H]1CN(C)C(=O)c2ccc(NC(=O)c3ccc(Oc4ccccc4)cc3)cc2OC[C@H](C)NC[C@H]1C | 37 | . | 18 | . | . | 7
O=C(c1cccc(F)c1)N1C[C@H]2[C@@H](c3ccccc31)[C@@H](CO)N2C(=O)C1CCCCC1 | 1 | . | 2 | . | . | .
C[C@H]1CN([C@@H](C)CO)C(=O)Cc2cc(NS(=O)(=O)c3ccc(F)cc3)ccc2O[C@@H]1CN(C)Cc1ccc(C(F)(F)F)cc1 | -14 | . | 2 | . | . | .
O=C(/C=C\Nc1ccc2c(c1)OCO2)c1ccccn1 | . | 72* | . | 118* | 61 | .
Cc1cccc(S(=O)(=O)N2CC[C@@H]3[C@H](CO)N(C)c4ccc(C#Cc5ccc(F)cc5)cc4[C@@H]32)c1 | 91* | . | 19 | . | . | .
CCCOc1ccccc1OCC(=O)N1CCN(S(=O)(=O)c2ccc(Cl)cc2)CC1 | 15 | -3 | 2 | . | -10 | -1
CCC(=O)Nc1ccc2c(c1)C(=O)N(C)C[C@H](OC)[C@@H](C)CN(C(=O)CC1CC1)[C@@H](C)CO2 | . | . | -3 | . | . | 12
S=C(NCc1ccccn1)NN=Cc1ccccn1 | -10 | 61* | -23 | . | 82 | 11
C[C@H](Nc1ccc(C(F)(F)F)cc1[N+](=O)[O-])C(=O)O | 11 | -13 | 7 | -15 | 6 | -9
C=C(NC(=O)C(=C)NC(=O)c1csc(C2=NC3c4csc(n4)C4NC(=O)c5csc(n5)C(C(C)(O)C(C)O)NC(=O)C5CSC(=N5)/C(=C/C)NC(=O)C(C(C)O)NC(=O)c5csc(n5)C3(CC2)NC(=O)C(C)NC(=O)C(=C)NC(=O)C(=C)NC(=O)C(C(C)C)NC2C=Cc3c(C(C)O)cc(nc3C2O)C(=O)OC4C)n1)C(N)=O (stereo unspecified) | 46 | 65* | 74* | . | 86* | -4
O=C1/C(=C/c2cccnc2)CCc2c1[nH]c1ccccc21 | -66 | 11 | 3 | -126 | 55 | -7
C[C@@H]1CN([C@@H](C)CO)C(=O)Cc2cc(NC(=O)NC3CCCCC3)ccc2O[C@H]1CN(C)Cc1ccc(-c2ccccc2)cc1 | 79* | . | 17 | . | . | .
COc1ccc(S(=O)(=O)Nc2ccc3c(c2)C(=O)N([C@@H](C)CO)C[C@@H](C)[C@@H](CN(C)S(=O)(=O)c2ccc(C)cc2)OCCCC[C@@H](C)O3)cc1 | 67* | . | -11 | . | . | -4
Cc1ccc(C)c(NS(=O)(=O)c2ccc(-c3cnc(C4CC4)o3)cc2)c1 | 85* | 16 | . | 93* | 9 | -20
Oc1ccc(N=Nc2ccc3c(c2)OCCO3)c(O)c1 | -45 | 39 | 32 | 62* | 27 | 13
Cc1nnc(N2C(=O)c3cccc4c([N+](=O)[O-])ccc(c34)C2=O)s1 | 18 | -6 | 68* | -19 | 22 | -9
COc1ccccc1N1CCN(C(=O)c2noc(C)c2[N+](=O)[O-])CC1 | 9 | 6 | 7 | -13 | -4 | -8
SMILES | PAX8 reporter | EBV LMP1 NFkB | EWS-Fli block | aSyn 5UTR inh | Shn3 3UTR inh | FN deposit inh
Cc1cc(O)c(-c2cc(O)c(C)cc2O)cc1O | ? | -30 | 70* | 23 | -16 | 37*
CC(=O)/C(=N\Nc1ccccc1)Sc1cccc2cccnc12 | . | -18 | . | 24 | 5 | .
COc1ccc(C2CC(c3cccs3)=NN2C(=O)CCl)cc1OC (stereo unspecified) | -3 | -5 | 58* | -26 | 49 | -1
COc1ccc(NC(=O)N2CCCCN3[C@@H](CO)[C@@H](c4ccc(C#Cc5ccccc5)cc4)[C@@H]3C2)cc1 | 111* | . | 1 | . | . | .
COc1cccc(C#Cc2ccc([C@@H]3[C@@H](C#N)N(C(=O)C4CCC4)[C@H]3CO)cc2)c1 | 24 | . | 6 | . | . | 1
CCC(=O)N(C)C[C@H]1Oc2cc(C#Cc3ccccn3)ccc2S(=O)(=O)N([C@H](C)CO)C[C@H]1C | . | . | 9 | . | . | -4
O=C(Nc1ccc(F)cc1)N[C@H]1CC[C@@H](CC(=O)N2CCOCC2)O[C@H]1CO | 4 | . | 1 | . | . | -2
O=c1c2ccccc2nc2c3ccccc3cnn12 | -125 | -29 | -97 | -172 | -14 | -5
CCOc1ccccc1NC(=O)c1ccc(C(=O)Nc2ccccc2OCC)nc1 | 40 | -16 | -5 | 19 | 23 | 17
COCC#Cc1cnc2c(c1)C(=O)N([C@H](C)CO)C[C@@H](C)[C@H](CN(C)C(=O)c1cccnc1)O2 | . | . | -11 | . | . | 4
C[C@@H]1CN([C@H](C)CO)C(=O)Cc2cc(NC(=O)CCN3CCOCC3)ccc2O[C@H]1CN(C)C(=O)NC1CCCCC1 | 15 | . | 1 | . | . | 6
C[C@H](CO)N1C[C@H](C)[C@@H](CN(C)Cc2ccc(Cl)c(Cl)c2)Oc2ccc(NC(=O)Nc3ccc(F)cc3)cc2CC1=O | 84* | . | 63* | . | . | -17
Cc1cccc(OCC(=O)Nc2cc(NC(=O)COc3cccc(C)c3C)cc(C(=O)O)c2)c1C | 2 | -1 | 12 | -10 | -1 | -7
Cn1cccc1/C=N\NC(=O)c1cncc(Br)c1 | -8 | . | 3 | 9 | 12 | 2
C[C@@H]1CCCCO[C@@H](CN(C)Cc2ccncc2)[C@H](C)CN([C@H](C)CO)C(=O)c2cc(NC(=O)Nc3ccc(C(F)(F)F)cc3)ccc2O1 | 99* | . | 14 | . | . | .
O=C(C[C@H]1CC[C@@H]2[C@H](COC[C@@H](O)CN2S(=O)(=O)c2cccc(Cl)c2)O1)Nc1ccc(-c2ccccc2)cc1 | 106* | . | -2 | . | . | 7
COc1cc(/C=C2\CC/C(=C\c3cc(OC)c(O)c(OC)c3)C2=O)cc(OC)c1O | 88* | 3 | 28 | . | 34 | 1
O=C(/C=C/c1ccc2ccccc2n1)c1cc(Br)ccc1O | -10 | -47 | -19 | -34 | -52 | 7
COc1ccc(NC(=O)N(C)C[C@H]2Oc3ccc(NS(=O)(=O)c4ccc(OC)cc4)cc3C(=O)N([C@@H](C)CO)C[C@H]2C)cc1 | -7 | . | 3 | . | . | .
CN1C(=O)c2cc(NS(C)(=O)=O)ccc2OC[C@@H]2O[C@H](CC(=O)NCc3ccc(-c4ccccc4)cc3)CC[C@@H]21 | 2 | . | -37 | . | . | 14
